Laboratory results as given in ChEMBL document CHEMBL2384970, “Development of peptidomimetic boronates as proteasome inhibitors” (Eur J Med Chem, 2013).
The source made the active and inactive calls. The calls are words filed in the database; no cut-off is given here.

Columns and labels:
[1] = target: T1, Proteasome Macropain subunit MB1 (Homo sapiens, UniProt P28074); experiment: Inhibition of human 20S proteasome chymotrypsin like activity using Suc-Leu-Leu-Val-Tyr-AMC as substrate measured over 10 mins by fluorescence assay
T1 sequence (P28074 whole entry): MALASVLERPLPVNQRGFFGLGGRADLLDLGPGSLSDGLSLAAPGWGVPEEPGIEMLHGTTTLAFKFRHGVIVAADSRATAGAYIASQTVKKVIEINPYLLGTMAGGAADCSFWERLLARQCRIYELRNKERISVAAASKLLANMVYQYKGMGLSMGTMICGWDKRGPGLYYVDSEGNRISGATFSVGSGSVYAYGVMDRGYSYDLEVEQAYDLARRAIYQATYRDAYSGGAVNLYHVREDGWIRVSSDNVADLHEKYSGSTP

[2] = target: T2, Proteasome Macropain subunit MB1 (Homo sapiens) (UniProt P28074); experiment: Inhibition of human 20S proteasome chymotrypsin like activity using Suc-Leu-Leu-Val-Tyr-AMC as substrate at 20 uM measured over 10 mins by fluorescence assay relative to control
T2 sequence (whole entry): T1 sequence (P28074 whole entry)
Method in brief: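 Screening run at a single […] inhibitor concentration against purified human erythrocyte 20S proteasome, using an equal amount of DMSO as the negative control. AMC fluorescence read at ex 380/em 460 nm continuously for 10 min.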

[3] = target: Proteasome Macropain subunit (Homo sapiens) (UniProt P49721); experiment: Inhibition of human 20S proteasome trypsin like activity using Boc-Leu-Leu-Arg-Arg-AMC as substrate at 20 uM measured over 10 mins by fluorescence assay; conditions: in the assay text read “Boc-Leu-Arg-Arg-AMC” for “Boc-Leu-Leu-Arg-Arg-AMC”
Proteasome Macropain subunit (Homo sapiens), sequence (P49721 whole entry): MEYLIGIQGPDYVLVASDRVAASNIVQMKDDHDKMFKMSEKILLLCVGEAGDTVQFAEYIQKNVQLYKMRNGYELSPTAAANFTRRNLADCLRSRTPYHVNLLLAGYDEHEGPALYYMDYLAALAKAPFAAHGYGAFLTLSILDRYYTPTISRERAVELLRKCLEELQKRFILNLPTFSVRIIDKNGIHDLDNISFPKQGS
Method in brief: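 Tryptic activity of human erythrocyte 20S proteasome at 0.0025 mg mL1, 30 °C, in 50 mM Tris pH 7.4, 50 mM NaCl, 0.5 mM EDTA, 0.03% SDS, 7.5% DMSO. Compound at […]. Boc-Leu-Arg-Arg-AMC at […]. Continuous 10-min fluorescence reading (ex 380/em 460 nm) against a DMSO control.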

Homo sapiens = species: Homo sapiens; experiment: Selectivity ratio of Ki for human 20S proteasome post-glutamyl peptide hydrolyzing activity to Ki for human 20S proteasome chymotrypsin like activity
[4] = Inhibition of bovine pancreatic alpha-chymotrypsin using Suc-Leu-Leu-Val-Tyr-AMC as substrate measured over 10 mins by fluorescence assay; design: species or system Bos taurus
Method in brief: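 Bovine pancreatic alpha-chymotrypsin ([…] as printed) incubated at 20 °C with test compound in 50 mM Tris pH 8.0, 100 mM NaCl, 5 mM EDTA, 7.5% DMSO. Substrate at […] final. Product release followed over 10 min. Ki obtained from progress curves fitted to a 4-parameter IC50 equation and corrected for substrate.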

Proteasome component C5 = target: T3, Proteasome component C5 (Homo sapiens, UniProt P20618); experiment: Inhibition of human 20S proteasome post-glutamyl peptide hydrolyzing activity using Z-Leu-Leu-Glu-AMC as substrate measured over 10 mins by fluorescence assay
T3 sequence (P20618 whole entry): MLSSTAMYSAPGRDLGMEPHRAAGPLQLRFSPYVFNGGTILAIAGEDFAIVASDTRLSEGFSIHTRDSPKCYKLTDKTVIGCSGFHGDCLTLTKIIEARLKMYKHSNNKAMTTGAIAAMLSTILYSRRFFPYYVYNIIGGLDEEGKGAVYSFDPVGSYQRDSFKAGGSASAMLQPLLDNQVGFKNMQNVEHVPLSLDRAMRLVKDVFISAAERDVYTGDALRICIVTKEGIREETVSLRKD

## CC(C)C[C@H](NC(=O)Cn1ccc(N2CCOCC2)cc1=O)B(O)O
[1]
  Ki: 1450 nM
[2]
  inhibition: > 40%
[3]
  inhibition: inactive

## CC(C)C[C@H](NC(=O)Cn1ccc(N2CCN(C)CC2)cc1=O)B(O)O
[2]
  inhibition: 30%
[3]
  inhibition: inactive

## CC(C)C[C@H](NC(=O)[C@H](Cc1ccccc1)NC(=O)c1cnccn1)B(O)O
[2]
  inhibition: > 40%

## CC(C)C[C@H](NC(=O)Cn1cc(Br)c2ncccc2c1=O)B(O)O
[1]
  Ki: 170 nM
[2]
  inhibition: > 40%
[3]
  inhibition: inactive

## CC(C)C[C@H](NC(=O)Cn1ccccc1=O)B(O)O
[1]
  Ki: 260 nM
Homo sapiens
  Ratio Ki: 5.3
[2]
  inhibition: > 40%
[3]
  inhibition: inactive

## CC(C)C[C@H](NC(=O)[C@H](C)n1ccc2ncccc2c1=O)B(O)O
[1]
  Ki: 1340 nM
Homo sapiens
  Ratio Ki: 10
[2]
  inhibition: > 40%
[3]
  inhibition: inactive
[4]
  Ki: 9160 nM

## CC(C)C[C@H](NC(=O)Cn1ccc(Nc2ccccc2)cc1=O)B(O)O
[1]
  Ki: 98 nM
Homo sapiens
  Ratio Ki: 52
[2]
  inhibition: > 40%
[3]
  inhibition: inactive
[4]
  Ki: 12700 nM

## CC(C)C[C@H](NC(=O)Cn1ccc2c(c1=O)CCCN2C)B(O)O
[1]
  Ki: 1620 nM
[2]
  inhibition: > 40%
[3]
  inhibition: inactive

## CC(C)C[C@H](NC(=O)Cn1ccc(N2CCCCC2)cc1=O)B(O)O
[1]
  Ki: 300 nM
[2]
  inhibition: > 40%
[3]
  inhibition: inactive

## C=CCN1CCN(c2ccn(CC(=O)N[C@@H](CC(C)C)B(O)O)c(=O)c2)CC1
[1]
  Ki: 5900 nM
[2]
  inhibition: > 40%
Proteasome component C5
  Ki: Not Active
[3]
  inhibition: inactive

## CCN(CC)c1ccn(CC(=O)N[C@@H](CC(C)C)B(O)O)c(=O)c1
[1]
  Ki: 800 nM
Homo sapiens
  Ratio Ki: 5.5
[2]
  inhibition: > 40%
[3]
  inhibition: inactive

## CC(C)C[C@H](NC(=O)Cn1ccc2ncccc2c1=O)B(O)O
[1]
  Ki: 440 nM
[2]
  inhibition: > 40%
[3]
  inhibition: inactive
